Laboratory results as given in ChEMBL document CHEMBL4020840, “Synthesis and Biological Evaluation of Selenium-Containing 4-Anilinoquinazoline Derivatives as Novel Antimitotic Agents” (J Med Chem, 2018).
pIC50: −log10 of the molar value.

Assays:
A549 [1] = assay: Induction of apoptosis in human A549 cells assessed as live cells at 2 nM after 24 hrs by Annexin V-FITC/propidium iodide staining based flow cytometry (reference value: 98.84%); type: functional
[2] = Selectivity index, ratio of IC50 for human LO2 cells to IC50 for human A549 cells; type: functional
Method in brief: (§1)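 MTT assay in normal cells and A549: seeding at 5 × 10³ cells/well for 24 h, 48 h compound exposure, then 5 mg/mL MTT for 4 h, DMSO solubilisation and absorbance at 570 nm. IC50 values came from dose–response curves of at least three independent experiments. Selectivity ratio = IC50 in normal cells / IC50 in A549.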

[3] = Selectivity index, ratio of IC50 for HLF to IC50 for human A549 cells; method in brief: as §1
A549 [4] = assay: Growth inhibition of human A549 cells after 48 hrs by MTT assay; type: functional, cell-based; settings: A549, 48 h
HCT-116 = assay: Growth inhibition of human HCT116 cells after 48 hrs by MTT assay; type: functional, cell-based; settings: HCT-116, 48 h
Method in brief: (§2)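 MTT assay: log-phase cells plated at 5 × 10³/well for 24 h, then exposed to a range of test concentrations for 48 h. MTT (5 mg/mL) added for 4 h, formazan dissolved in DMSO, absorbance read at 570 nm. IC50 is the concentration giving 50% growth inhibition, from dose-response curves; at least three independent experiments, mean ± SE.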

HepG2 = assay: Growth inhibition of human HepG2 cells after 48 hrs by MTT assay; type: functional, cell-based; settings: HepG2, 48 h; method in brief: as §2
LoVo = assay: Growth inhibition of human LoVo cells after 48 hrs by MTT assay; type: functional, cell-based; method in brief: as §2
RKO = assay: Growth inhibition of human RKO cells after 48 hrs by MTT assay; type: functional, cell-based; method in brief: as §2
MCF7 = assay: Antiproliferative activity against human MCF7 cells after 48 hrs by MTT assay; type: functional, cell-based; settings: MCF7, 48 h; method in brief: as §2
HeLa = assay: Antiproliferative activity against human HeLa cells after 48 hrs by MTT assay; type: functional, cell-based; method in brief: as §2
MGC-803 = assay: Antiproliferative activity against human MGC803 cells after 48 hrs by MTT assay; type: functional, cell-based; settings: MGC-803, 48 h; method in brief: as §2
A549/CDDP = assay: Growth inhibition of human A549/CDDP cells after 48 hrs by MTT assay; type: functional, cell-based; method in brief: as §2
[5] = Growth inhibition of human HepG2/DOX cells after 48 hrs by MTT assay; type: functional, cell-based; method in brief: as §2
[6] = Resistance factor, ratio of IC50 for human A549/CDDP cells to IC50 for human A549 cells; type: functional
Method in brief: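 MTT assay: log-phase cells were seeded at 5 × 10³/well for 24 h, then exposed to a concentration series for 48 h. MTT (5 mg/mL) was added for 4 h, formazan was dissolved in DMSO, and A570 was read. IC50 values came from dose–response curves of at least three independent experiments. Resistance factor = IC50 in the resistant line / IC50 in the parental sensitive line.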

[7] = Inhibition of porcine brain tubulin polymerization measured every 60 secs for 90 mins by DAPI staining based fluorescence assay; design: species or system Sus scrofa
Method in brief: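 Purified tubulin was tested in a kit assay. Final buffer: 80 mM PIPES sesquisodium (pH 6.9), 2.0 mM MgCl₂, 0.5 mM EGTA, 1 mM GTP, 10.2% glycerol. Compound (0.1–10 μM) was prewarmed at 37 °C for 1 min before tubulin was added. DAPI reporter fluorescence (ex 340 / em 410 nm) was read every 60 s for 90 min. Area under the curve gave percent inhibition versus control and the IC50.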

[8] = Antiproliferative activity against HLF after 48 hrs by MTT assay; type: cell-based; settings: Homo sapiens; method in brief: as §2
A549 [9] = assay: Cell cycle arrest in human A549 cells assessed as accumulation at G2/M phase at 4 nM after 12 hrs by propidium iodide staining based flow cytometry (reference value: 10.13%); type: functional
Method in brief: (§3)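 A549 seeded in six-well plates at 3 × 10⁵ cells/well and treated for 12 or 24 h; vehicle 0.01% DMSO. Cells fixed overnight in ice-cold 70% ethanol, treated with RNase A at 37 °C for 30 min, then stained with PI at 4 °C for 30 min. About 10 000 events acquired by flow cytometry at 488 nm; three experiments.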

A549 [10] = assay: Cell cycle arrest in human A549 cells assessed as accumulation at G2/M phase at 4 nM after 24 hrs by propidium iodide staining based flow cytometry (reference value: 10.13%); type: functional; method in brief: as §3
A549 [11] = assay: Induction of apoptosis in human A549 cells assessed as early apoptotic cells at 2 nM after 24 hrs by Annexin V-FITC/propidium iodide staining based flow cytometry (reference value: 0.98%); type: functional
A549 [12] = assay: Induction of apoptosis in human A549 cells assessed as late apoptotic cells at 2 nM after 24 hrs by Annexin V-FITC/propidium iodide staining based flow cytometry (reference value: 0.08%); type: functional
A549 [13] = assay: Induction of apoptosis in human A549 cells assessed as necrotic cells at 2 nM after 24 hrs by Annexin V-FITC/propidium iodide staining based flow cytometry (reference value: 0.10%); type: functional
A549 [14] = assay: Induction of apoptosis in human A549 cells assessed as early apoptotic cells at 4 nM after 24 hrs by Annexin V-FITC/propidium iodide staining based flow cytometry (reference value: 0.98%); type: functional
A549 [15] = assay: Induction of apoptosis in human A549 cells assessed as late apoptotic cells at 4 nM after 24 hrs by Annexin V-FITC/propidium iodide staining based flow cytometry (reference value: 0.08%); type: functional
A549 [16] = assay: Induction of apoptosis in human A549 cells assessed as early apoptotic cells at 2 nM after 48 hrs by Annexin V-FITC/propidium iodide staining based flow cytometry (reference value: 1.48%); type: functional
A549 [17] = assay: Induction of apoptosis in human A549 cells assessed as necrotic cells at 2 nM after 48 hrs by Annexin V-FITC/propidium iodide staining based flow cytometry relative to control; type: functional
A549 [18] = assay: Induction of apoptosis in human A549 cells assessed as live cells at 4 nM after 48 hrs by Annexin V-FITC/propidium iodide staining based flow cytometry (reference value: 98.49%); type: functional
A549 [19] = assay: Induction of apoptosis in human A549 cells assessed as early apoptotic cells at 4 nM after 48 hrs by Annexin V-FITC/propidium iodide staining based flow cytometry (reference value: 1.48%); type: functional
A549 [20] = assay: Induction of apoptosis in human A549 cells assessed as late apoptotic cells at 4 nM after 48 hrs by Annexin V-FITC/propidium iodide staining based flow cytometry (reference value: 0.03%); type: functional
A549 [21] = assay: Induction of mitochondrial membrane disruption in human A549 cells assessed as cells with intact mitochondrial membrane at 2 nM after 48 hrs by JC1 staining based flow cytometry (reference value: 99.13%); type: functional
A549 [22] = assay: Induction of mitochondrial membrane disruption in human A549 cells assessed as cells with intact mitochondrial membrane at 4 nM after 48 hrs by JC1 staining based flow cytometry (reference value: 99.13%); type: functional
A549 [23] = assay: Induction of mitochondrial membrane disruption in human A549 cells assessed as cells with mitochondrial membrane potential loss at 8 nM after 48 hrs by JC1 staining based flow cytometry (reference value: 0.82%); type: functional
L02 = assay: Antiproliferative activity against human LO2 cells after 48 hrs by MTT assay; type: cell-based; settings: L02, 48 h; method in brief: as §2
BJ = assay: Antiproliferative activity against human BJ cells after 48 hrs by MTT assay; type: cell-based; method in brief: as §2

**Q.** For `C[Se]c1ccc(N(C)c2nc(C)nc3ccccc23)cc1`, which Activity (A549 [1]) is on record?
**A.** 78.97%

**Q.** And the “Ratio IC50” value [2]?
**A.** 9.5

**Q.** What about the “Ratio IC50” value [3] of the same compound?
**A.** 10

**Q.** What about the pIC50 (A549 [4]) of the same compound?
**A.** 8.70

**Q.** What about the pIC50 (HCT-116) of the same compound?
**A.** 8.52

**Q.** And the pIC50 (HepG2)?
**A.** 8.40

**Q.** And the pIC50 (LoVo)?
**A.** 8.05

**Q.** And the pIC50 (RKO)?
**A.** 8.40

**Q.** What about the pIC50 (MCF7) of the same compound?
**A.** 8.00

**Q.** And the pIC50 (HeLa)?
**A.** 8.52

**Q.** What about the pIC50 (MGC-803) of the same compound?
**A.** 8.15

**Q.** What about the pIC50 (A549/CDDP) of the same compound?
**A.** 8.05

**Q.** What about the pIC50 [5] of the same compound?
**A.** 8.10

**Q.** What about the “Ratio IC50” value [6] of the same compound?
**A.** 4.09

**Q.** And the pIC50 [7]?
**A.** 5.72

**Q.** What about the pIC50 [8] of the same compound?
**A.** 7.70

**Q.** What about the Activity (A549 [9]) of the same compound?
**A.** 67.1%

**Q.** What about the Activity (A549 [10]) of the same compound?
**A.** 87.16%

**Q.** And the Activity (A549 [11])?
**A.** 16.35%

**Q.** And the Activity (A549 [12])?
**A.** 3.82%

**Q.** What about the Activity (A549 [13]) of the same compound?
**A.** 0.9%

**Q.** And the Activity (A549 [14])?
**A.** 26.51%

**Q.** And the Activity (A549 [15])?
**A.** 6.35%

**Q.** What about the Activity (A549 [16]) of the same compound?
**A.** 26.51%

**Q.** What about the Activity (A549 [17]) of the same compound?
**A.** 3.19%

**Q.** What about the Activity (A549 [18]) of the same compound?
**A.** 10.31%

**Q.** What about the Activity (A549 [19]) of the same compound?
**A.** 54.14%

**Q.** And the Activity (A549 [20])?
**A.** 28.75%

**Q.** And the Activity (A549 [21])?
**A.** 83.86%

**Q.** What about the Activity (A549 [22]) of the same compound?
**A.** 56.98%

**Q.** What about the Activity (A549 [23]) of the same compound?
**A.** 63.13%

**Q.** What about the pIC50 (L02) of the same compound?
**A.** 7.72

**Q.** And the pIC50 (BJ)?
**A.** 7.72
